From ChEMBL document CHEMBL5356992, “New nitazoxanide derivatives: design, synthesis, biological evaluation, and molecular docking studies as antibacterial and antimycobacterial agents” (RSC Med Chem, 2023)
≈ marks a conversion by molar mass, not a printed value.

Columns and labels:
Escherichia coli [1] = test: Antibacterial activity against Escherichia coli ATCC 8739 by broth microdilution method; format: functional
Outline: (§1)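 CLSI broth microdilution on wild-type strains. E. coli ATCC 8739, P. aeruginosa ATCC 27853 and K. pneumoniae ATCC 10031 served as Gram-negatives. S. aureus ATCC 6538 and E. faecalis ATCC 19433 served as Gram-positives. H. pylori ATCC 700392 was tested as the […]. Ciprofloxacin was the reference drug. MIC is given in μM as the mean of three experiments.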

Klebsiella pneumoniae [2] = test: Antibacterial activity against Klebsiella pneumoniae ATCC 10031 by broth microdilution method; format: functional; outline: as §1
Helicobacter pylori = test: Antibacterial activity against Helicobacter pylori ATCC 700392 by broth microdilution method; format: functional; outline: as §1
[3] = system: Mycobacterium tuberculosis; test: Antimycobacterial activity against Mycobacterium tuberculosis H37Rv incubated for 7 days by alamar blue assay; format: functional; details: 168 h, time 7 day
Outline: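 Two-fold serial dilutions in 7H9-S, with growth and sterile controls, incubated at 37 °C for 7 days. Alamar Blue then added and incubated overnight. MIC is the lowest concentration preventing the blue-to-pink change. Means of three experiments.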

Staphylococcus aureus [4] = test: Antibacterial activity against Staphylococcus aureus ATCC 6538 by broth microdilution method; format: functional; outline: as §1
Enterococcus faecalis [5] = test: Antibacterial activity against Enterococcus faecalis ATCC 19433 by broth microdilution method; format: functional; outline: as §1
RAW264.7 = test: Cytotoxicity against mouse RAW264.7 cells at 25 ug/ml incubated for 48 hrs by MTT assay; format: toxicity, cell-based; details: raw264.7, 48 h, at 25 µg/mL
Outline: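 RAW 264.7 mouse macrophages were grown in RPMI with 10% FBS plus penicillin/streptomycin to 80–90% confluency. About 5000 cells/well were seeded on poly-L-lysine-coated plates and held 24 h at 37 °C, 5% CO2. Compound was added at 25 μg mL−1 for 48 h at 37 °C. MTT (0.5 mg mL−1) was added for 3 h, and formazan was read at 595 and 625 nm. Result is % inhibition.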

[6] = Selectivity index, ratio of cytotoxicity against mouse RAW264.7 cells to MIC for Mycobacterium tuberculosis H37Rv; format: toxicity, cell-based; details: read-out: Selectivity Index
Outline: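 SI is cytotoxicity divided by the MABA MIC (μg mL⁻¹) against H37Rv. For cytotoxicity, RAW 264.7 cells were grown in RPMI with 10% FBS and penicillin/streptomycin. About 5000 cells per well were seeded on poly-L-lysine plates and held 24 h at 37 °C, 5% CO2. Compounds were added at 25 μg mL⁻¹ for 48 h, then MTT (0.5 mg mL⁻¹) for 3 h. Formazan was read at 595/625 nm and reported as % inhibition.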

Escherichia coli [7] = test: Potency index, ratio of nitazoxanide MIC to test compound MIC for antibacterial activity against Escherichia coli ATCC 8739; format: functional
Pseudomonas aeruginosa [8] = test: Antibacterial activity against Pseudomonas aeruginosa ATCC 27853 by broth microdilution method; format: functional; outline: as §1
Pseudomonas aeruginosa [9] = test: Potency index, ratio of nitazoxanide MIC to test compound MIC for antibacterial activity against Pseudomonas aeruginosa ATCC 27853; format: functional
Staphylococcus aureus [10] = test: Potency index, ratio of nitazoxanide MIC to test compound MIC for antibacterial activity against Staphylococcus aureus ATCC 6538; format: functional
Enterococcus faecalis [11] = test: Potency index, ratio of nitazoxanide MIC to test compound MIC for antibacterial activity against Enterococcus faecalis ATCC 19433; format: functional
Klebsiella pneumoniae [12] = test: Potency index, ratio of nitazoxanide MIC to test compound MIC for antibacterial activity against Klebsiella pneumoniae ATCC 10031; format: functional

SMILES | MIC (Escherichia coli [1]) | MIC (Klebsiella pneumoniae [2]) | MIC (Helicobacter pylori) | MIC [3] | MIC (Staphylococcus aureus [4]) | MIC (Enterococcus faecalis [5]) | Cell growth inhibition (RAW264.7) | selectivity ratio [6] | Ratio (Escherichia coli [7]) | MIC (Pseudomonas aeruginosa [8]) | Ratio (Pseudomonas aeruginosa [9]) | Ratio (Staphylococcus aureus [10]) | Ratio (Enterococcus faecalis [11]) | Ratio (Klebsiella pneumoniae [12])
O=C(Nc1ncc([N+](=O)[O-])s1)c1ccc(-n2cc(CN3C(=O)C(=O)c4cc(Cl)ccc43)nn2)cc1O | 487 µM (≈ 256 µg/mL) | 60.9 µM (≈ 32 µg/mL) | 4.75 µM (≈ 2.5 µg/mL) | > 25 µg/mL |  |  |  |  |  |  |  |  |  | 
[N-]=[N+]=Nc1ccc(C(=O)Nc2ncc([N+](=O)[O-])s2)c(O)c1 | 4.89 µM (≈ 1.5 µg/mL) | 313 µM (≈ 96 µg/mL) | 104 µM (≈ 32 µg/mL) | 3.12 µg/mL (≈ 10.2 µM) | 9.79 µM (≈ 3 µg/mL) | 26.1 µM (≈ 8 µg/mL) | 28.53% | 8 | 20 |  |  |  |  | 
CC(=O)Oc1ccccc1C(=O)Nc1ncc([N+](=O)[O-])s1 [NITAZOXANIDE] | 104 µM (≈ 32 µg/mL) | 182 µM (≈ 56 µg/mL) | 13 µM (≈ 4 µg/mL) |  | 104 µM (≈ 32 µg/mL) | 156 µM (≈ 48 µg/mL) | 20.65% | 4 |  | 417 µM (≈ 128 µg/mL) |  |  |  | 
COc1ccc2c(c1)C(=O)C(=O)N2Cc1cn(-c2ccc(C(=O)Nc3ncc([N+](=O)[O-])s3)c(O)c2)nn1 | 15.3 µM (≈ 8 µg/mL) | 491 µM (≈ 256 µg/mL) | 9.58 µM (≈ 5 µg/mL) | > 25 µg/mL | 92 µM (≈ 48 µg/mL) | 184 µM (≈ 96 µg/mL) |  |  |  |  |  |  |  | 
O=C(Nc1ncc([N+](=O)[O-])s1)c1ccc(-n2cc(CN3CCCC3)nn2)cc1O | 6.01 µM (≈ 2.5 µg/mL) | 12 µM (≈ 5 µg/mL) | 19.2 µM (≈ 8 µg/mL) | > 25 µg/mL | 3.61 µM (≈ 1.5 µg/mL) |  |  |  |  | 7.22 µM (≈ 3 µg/mL) | >50 | 25 |  | 
O=C(Nc1ncc([N+](=O)[O-])s1)c1ccc(-n2cc(CN3CCCCC3)nn2)cc1O | 74.5 µM (≈ 32 µg/mL) | 1190 µM (≈ 512 µg/mL) | 1.74 µM (≈ 0.747 µg/mL) | > 25 µg/mL | 9.31 µM (≈ 4 µg/mL) | 27.9 µM (≈ 12 µg/mL) |  |  |  |  |  |  |  | 
O=C(O)c1cn(C2CC2)c2cc(N3CCNCC3)c(F)cc2c1=O [CIPROFLOXACIN] | 0.3 µM (≈ 0.0994 µg/mL) | 9.05 µM (≈ 3 µg/mL) | 1.5 µM (≈ 0.497 µg/mL) |  | 3.01 µM (≈ 0.997 µg/mL) | 6.03 µM (≈ 2 µg/mL) |  |  |  | 4.53 µM (≈ 1.5 µg/mL) |  |  |  | 
O=C(Nc1ncc([N+](=O)[O-])s1)c1ccc(-n2cc(CSc3nc4ccccc4s3)nn2)cc1O | 3.9 µM (≈ 2 µg/mL) | 23.4 µM (≈ 12 µg/mL) | 15.6 µM (≈ 8 µg/mL) | > 25 µg/mL | 3.9 µM (≈ 2 µg/mL) |  |  |  | 20 | 31.3 µM (≈ 16 µg/mL) |  | 25 |  | 
O=C(Nc1ncc([N+](=O)[O-])s1)c1ccc(-n2cc(CN3C(=O)C(=O)c4ccccc43)nn2)cc1O |  |  | 130 µM (≈ 64 µg/mL) | > 25 µg/mL | 32.5 µM (≈ 16 µg/mL) | 4.06 µM (≈ 2 µg/mL) |  |  |  | 16.3 µM (≈ 8 µg/mL) |  |  | 25 | 
CN1CCN(Cc2cn(-c3ccc(C(=O)Nc4ncc([N+](=O)[O-])s4)c(O)c3)nn2)CC1 |  | 8.99 µM (≈ 4 µg/mL) | 6.74 µM (≈ 3 µg/mL) | > 25 µg/mL | 4.49 µM (≈ 2 µg/mL) |  |  |  |  | 144 µM (≈ 64 µg/mL) |  | 25 |  | <=20
O=C(Nc1ncc([N+](=O)[O-])s1)c1ccc(-n2cc(CN3C(=O)C(=O)c4cc(F)ccc43)nn2)cc1O |  |  | 3.92 µM (≈ 2 µg/mL) | > 25 µg/mL | 15.7 µM (≈ 8 µg/mL) | 4.9 µM (≈ 2.5 µg/mL) |  |  |  | 7.85 µM (≈ 4 µg/mL) | >50 |  | 25 | 
O=C(Nc1ncc([N+](=O)[O-])s1)c1ccc(-n2cc(CN3CCN(c4ccccc4)CC3)nn2)cc1O | 11.8 µM (≈ 6 µg/mL) | 253 µM (≈ 128 µg/mL) | 31.6 µM (≈ 16 µg/mL) | > 25 µg/mL | 505 µM (≈ 256 µg/mL) | 1.97 µM (≈ 0.998 µg/mL) |  |  |  | 2.96 µM (≈ 1.5 µg/mL) | >50 |  | 25 | 
